# Experimental data from ChEMBL document CHEMBL1159325, “Pseudoirroratin A, a new cytotoxic ent-kaurene diterpene from Isodon pseudo-irrorata” (J Nat Prod, 2002).
# Tests used:
# Type in all cases: functional, cell-based
# [1] = tested on: LNCaP; experiment: Cytotoxicity against human LNCAP cells by MTT assay
# In short: (§1)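 Cytotoxicity was run on human cell lines (Lu1, SW626, LNCaP, KB, and the HOG.R5 reporter line derived from parental HOS cells) following a previously established protocol. Camptothecin served as the positive control, and results were expressed as IC50.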
# [2] = tested on: SW626; experiment: Cytotoxicity against human SW626 cells by MTT assay; in short: as §1
# [3] = tested on: Lu1; experiment: Cytotoxicity against human Lu1 cells by MTT assay; in short: as §1
# [4] = tested on: KB; experiment: Cytotoxicity against human KB cells by MTT assay; in short: as §1
# [5] = Cytotoxicity against human HOG.R5 cells by MTT assay; in short: as §1
# [6] = tested on: HOS; experiment: Cytotoxicity against human HOS cells by MTT assay
Structure (SMILES),IC50 [1] [nM],IC50 [2] [nM],IC50 [3] [nM],IC50 [4] [nM],IC50 [5] [nM],IC50 [6] [nM]
CC[C@@]1(O)C(=O)OCc2c1cc1n(c2=O)Cc2cc3ccccc3nc2-1 [CAMPTOTHECIN],86.1,28.7,28.7,28.7,28.7,
C=C1C(=O)[C@]23[C@H](O)C[C@@H]4C(C)(C)CCC[C@]45CO[C@](O)(C[C@@H]1[C@H]2O)[C@@H]53 [PSEUDOIRRORATIN A],2590,570,750,2590,,1440
